Data from ChEMBL document CHEMBL1148769, “3,17-disubstituted 2-alkylestra-1,3,5(10)-trien-3-ol derivatives: synthesis, in vitro and in vivo anticancer activity” (J Med Chem, 2007).
The source made the active and inactive calls. The calls are words filed in the database; no cut-off is given here.

Assays:
[1] = tested on: DU-145; experiment: Antiproliferative activity against human DU145 cells after 96 hrs by WST1 assay; assay type: functional; conditions: DU-145, 96 h
How it was run: (§1)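 Cells kept in RPMI-1640 with 10% FBS, penicillin and streptomycin at 37 °C in 5% CO2. Seeded at 5000 cells/well, exposed to 10^-9-10^-4 M compound or vehicle for 96 h. Live cells counted by WST-1 and viability expressed as % of mean control, from which GI50 was calculated. Triplicate experiments.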

[2] = tested on: MCF7; experiment: Antiproliferative activity against human MCF7 cells by WST1 assay; assay type: functional
[3] = tested on: MDA-MB-231; experiment: Antiproliferative activity against human MDA-MB-231 cells after 96 hrs by WST1 assay; assay type: functional; conditions: MDA-MB-231, 96 h; how it was run: as §1
[4] = molecular target: T1, Steryl-sulfatase (Homo sapiens, UniProt P08842); experiment: Inhibition of steroid sulfatase in placental microsomes; design: species or system Placenta
T1 sequence (P08842 whole entry): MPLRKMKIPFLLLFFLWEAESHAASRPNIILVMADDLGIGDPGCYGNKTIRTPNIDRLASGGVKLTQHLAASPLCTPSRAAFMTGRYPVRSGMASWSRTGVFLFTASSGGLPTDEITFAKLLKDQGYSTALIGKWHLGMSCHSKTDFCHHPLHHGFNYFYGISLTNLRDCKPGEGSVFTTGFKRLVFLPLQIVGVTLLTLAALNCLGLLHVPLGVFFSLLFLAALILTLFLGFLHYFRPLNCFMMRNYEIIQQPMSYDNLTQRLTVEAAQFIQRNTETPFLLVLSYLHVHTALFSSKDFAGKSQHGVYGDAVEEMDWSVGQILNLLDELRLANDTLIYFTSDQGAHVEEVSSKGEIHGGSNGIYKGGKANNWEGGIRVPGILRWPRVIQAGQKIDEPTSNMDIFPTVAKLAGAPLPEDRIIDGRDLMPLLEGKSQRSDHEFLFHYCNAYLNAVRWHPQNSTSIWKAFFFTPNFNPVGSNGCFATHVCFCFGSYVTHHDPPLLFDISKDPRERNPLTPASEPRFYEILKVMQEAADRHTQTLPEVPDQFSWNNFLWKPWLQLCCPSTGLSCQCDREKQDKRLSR
How it was run: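 Radiometric assay of STS activity in placental microsomes: conversion of tritiated estradiol-3-sulfate to estradiol is measured.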

[5] = tested on: DU-145; experiment: Antitumor activity against human DU145 cells xenografted athymic mouse at 20 mg/kg/day, po after 25 days; assay type: functional
How it was run: (§2)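 Male NCr-nude mice, 6-8 weeks old, implanted s.c. in the flank with 5 × 10⁶ DU145 cells; treatment began once tumors reached about 50-100 mm³. Dosed orally at 10, 20 or 40 mg/kg once daily for 28 d. Tumor volume was (w² × l)/2 and inhibition read after 25 days of treatment (day 35).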

[6] = tested on: DU-145; experiment: Antitumor activity against human DU145 cells xenografted athymic mouse at 40 mg/kg/day, po after 25 days; assay type: functional; how it was run: as §2
[7] = tested on: DU-145; experiment: Antitumor activity against human DU145 cells xenografted athymic mouse at 10 mg/kg/day, po after 25 days; assay type: functional; how it was run: as §2
[8] = tested on: MDA-MB-231; experiment: Antitumor activity against human MDA-MB-231 cells xenografted athymic mouse at 60 mg/kg/day, po after 28 days; assay type: functional, organism-based
How it was run: (§3)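 Female NCr-nude mice, 6-8 weeks old, bearing MDA-MB-231 xenografts, dosed orally in THF/PG vehicle from day 10. Schedules: 60 mg/kg daily for 28 d (to day 38), 90 mg/kg Mon/Wed/Fri × 4 (to day 36), or 200 mg/kg weekly × 4 (to day 32). Tumor volume was (w² × l)/2; one-way ANOVA against control.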

[9] = tested on: MDA-MB-231; experiment: Antitumor activity against human MDA-MB-231 cells xenografted athymic mouse at 90 mg/kg, po thrice a week for 4 weeks; assay type: functional, organism-based; design: dose 90 mg/kg; how it was run: as §3
[10] = tested on: MDA-MB-231; experiment: Antitumor activity against human MDA-MB-231 cells xenografted athymic mouse at 200 mg/kg, po, once a week for 4 weeks; assay type: functional, organism-based; design: dose 200 mg/kg; how it was run: as §3

| Compound | GI50 [1] | GI50 [3] | also measured |
| --- | --- | --- | --- |
| C[C@]12CC[C@@H]3c4ccc(OS(N)(=O)=O)cc4CC[C@H]3[C@@H]1CC[C@@H]2OC(N)=O | > 100 µM | > 100 µM | GI50 [2]: 45 µM; IC50 [4]: 0.04 µM |
| CC(C)c1cc2c(cc1OS(N)(=O)=O)CC[C@@H]1[C@@H]2CC[C@]2(C)[C@@H](OS(N)(=O)=O)CC[C@@H]12 | 1.8 µM | – | – |
| CC(C)c1cc2c(cc1OS(N)(=O)=O)CC[C@@H]1[C@@H]2CC[C@]2(C)[C@@H](OC(N)=O)CC[C@@H]12 | 2.4 µM | 3.4 µM | – |
| CCCCc1cc2c(cc1OS(N)(=O)=O)CC[C@@H]1[C@@H]2CC[C@]2(C)[C@@H](OS(N)(=O)=O)CC[C@@H]12 | 9 µM | 10.7 µM | – |
| CC(C)c1cc2c(cc1O)CC[C@@H]1[C@@H]2CC[C@]2(C)[C@@H](O)CC[C@@H]12 | 23 µM | – | – |
| CCCCc1cc2c(cc1OS(N)(=O)=O)CC[C@@H]1[C@@H]2CC[C@]2(C)[C@@H](OC(N)=O)CC[C@@H]12 | 15 µM | > 100 µM | – |
| COc1cc2c(cc1O)CC[C@@H]1[C@@H]2CC[C@]2(C)[C@@H](O)CC[C@@H]12 [2-METHOXYESTRADIOL] | – | 0.94 µM | – |
| CCc1cc2c(cc1O)CC[C@@H]1[C@@H]2CC[C@]2(C)[C@@H](O)CC[C@@H]12 | 10.3 µM | 8 µM | – |
| CCCc1cc2c(cc1OS(N)(=O)=O)CC[C@@H]1[C@@H]2CC[C@]2(C)[C@@H](OC(C)=O)CC[C@@H]12 | 61.3 µM | 20.4 µM | – |
| COc1cc2c(cc1OS(N)(=O)=O)CC[C@@H]1[C@@H]2CC[C@]2(C)[C@@H](OC(N)=O)CC[C@@H]12 | 1.34 µM | 1.15 µM | GI50 [2]: 3.5 µM; IC50 [4]: 0.52 µM |
| COc1cc2c(cc1OS(N)(=O)=O)CC[C@@H]1[C@@H]2CC[C@]2(C)[C@@H](OS(N)(=O)=O)CC[C@@H]12 | 0.34 µM | 0.28 µM | – |
| CC(C)(C)c1cc2c(cc1OS(N)(=O)=O)CC[C@@H]1[C@@H]2CC[C@]2(C)[C@@H](OS(N)(=O)=O)CC[C@@H]12 | > 10 µM | – | – |
| CCCCc1cc2c(cc1O)CC[C@@H]1[C@@H]2CC[C@]2(C)[C@@H](O)CC[C@@H]12 | > 100 µM | > 100 µM | – |

Further molecules by falling GI50 [1], results first:

| GI50 [1] | GI50 [3] | Compound | also measured |
| --- | --- | --- | --- |
| 51 µM | – | Cc1cc2c(cc1O)CC[C@@H]1[C@@H]2CC[C@]2(C)[C@@H](O)CC[C@@H]12 | – |
| 24 µM | – | CC(C)(C)c1cc2c(cc1O)CC[C@@H]1[C@@H]2CC[C@]2(C)[C@@H](O)CC[C@@H]12 | – |
| 21 µM | 14.5 µM | CCCc1cc2c(cc1OS(N)(=O)=O)CC[C@@H]1[C@@H]2CC[C@]2(C)[C@@H](OC(N)=O)CC[C@@H]12 | – |
| 18.4 µM | 21.6 µM | CCCCc1cc2c(cc1OS(N)(=O)=O)CC[C@@H]1[C@@H]2CC[C@]2(C)[C@@H](OC(C)=O)CC[C@@H]12 | – |
| 15 µM | 16.6 µM | CCCc1cc2c(cc1O)CC[C@@H]1[C@@H]2CC[C@]2(C)[C@@H](O)CC[C@@H]12 | – |
| 13 µM | 17 µM | CC(C)(C)c1cc2c(cc1OS(N)(=O)=O)CC[C@@H]1[C@@H]2CC[C@]2(C)[C@@H](OC(N)=O)CC[C@@H]12 | – |
| 11.5 µM | 18.3 µM | C[C@]12CC[C@@H]3c4ccc(OS(N)(=O)=O)cc4CC[C@H]3[C@@H]1CC[C@@H]2OS(N)(=O)=O | – |
| 3.4 µM | 6.4 µM | CCCc1cc2c(cc1OS(N)(=O)=O)CC[C@@H]1[C@@H]2CC[C@]2(C)[C@@H](OS(N)(=O)=O)CC[C@@H]12 | – |
| 1.9 µM | 4.7 µM | Cc1cc2c(cc1OS(N)(=O)=O)CC[C@@H]1[C@@H]2CC[C@]2(C)[C@@H](OC(N)=O)CC[C@@H]12 | – |
| 1.6 µM | – | CCc1cc2c(cc1OS(N)(=O)=O)CC[C@@H]1[C@@H]2CC[C@]2(C)[C@@H](OC(C)=O)CC[C@@H]12 | – |
| 0.38 µM | 0.25 µM | Cc1cc2c(cc1OS(N)(=O)=O)CC[C@@H]1[C@@H]2CC[C@]2(C)[C@@H](OS(N)(=O)=O)CC[C@@H]12 | – |
| 0.22 µM | 0.39 µM | CCc1cc2c(cc1OS(N)(=O)=O)CC[C@@H]1[C@@H]2CC[C@]2(C)[C@@H](OC(N)=O)CC[C@@H]12 | GI50 [2]: 0.64 µM |
| 0.21 µM | 0.21 µM | CCc1cc2c(cc1OS(N)(=O)=O)CC[C@@H]1[C@@H]2CC[C@]2(C)[C@@H](OS(N)(=O)=O)CC[C@@H]12 | Activity [5]: 27%; Activity [6]: 65%; Activity [7]: 24%; Activity [8]: Active; Activity [9]: Active; Activity [10]: Active |
